TDP2 absorb = human TDP2 enzyme inhibitors, primary screen, biochemical, epi absorbance, recombinant enzyme; AID 720702, 2013; inhibition, % at 12.8 µM; T5PNP hydrolysis, p-nitrophenol absorbance 415 nm; Tyrosyl-DNA phosphodiesterase 2 (Homo sapiens), O95551; 370,000 compounds, 0.34% hits;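 active = inhibition above the mean of all tested compounds plus 3 SD, set per campaign, cut at about 25% in these data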
Target sequence (O95551 whole entry, looked up): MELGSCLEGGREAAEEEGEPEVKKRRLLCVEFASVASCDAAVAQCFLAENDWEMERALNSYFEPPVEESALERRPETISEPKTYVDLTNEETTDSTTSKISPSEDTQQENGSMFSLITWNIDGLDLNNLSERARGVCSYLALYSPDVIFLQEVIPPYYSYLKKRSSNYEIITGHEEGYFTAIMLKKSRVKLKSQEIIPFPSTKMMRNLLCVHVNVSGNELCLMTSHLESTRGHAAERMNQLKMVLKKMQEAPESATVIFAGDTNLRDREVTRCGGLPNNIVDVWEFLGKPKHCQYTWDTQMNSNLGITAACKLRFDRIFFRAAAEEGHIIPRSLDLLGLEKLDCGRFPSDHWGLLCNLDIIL
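Incubation: 2 h at 37 °C; Test system: recombinant human TDP2; Quantity: enzyme 120 nM; Read-out basis: percent inhibition; Medium: 50 mM Tris-HCl pH 7.5 with Mg2+, KCl, DTT, BSA; Repeats: single replicate; Compound: 12.8 µM single point, 1% DMSO; Signal: epi absorbance; Reagent: 5 mM T5PNP chromogenic substrate; Benchmarks: no-enzyme high, DMSO-plus-enzyme low.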
LEDGF integ inh = blockers of LEDGF/p75-dependent integrase strand transfer – biochemical, TR-FRET, high throughput, primary screen | TR-FRET IN-LEDGF/p75 DNA integration, Eu/Cy5 | AID 743269, 2014 | 370,000 compounds, 0.64% hits | HIV-1 integrase (with human LEDGF/p75) | inhibition, % at 3.7 µM;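 active = inhibition above the screen-wide mean plus 3 SD, cut at about 13% in these data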;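 also: signal is the Cy5 over europium emission ratio at 671 and 618 nm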
UHRF1 binding = UHRF1 methylated DNA binding inhibitors, primary screen, counter-screen for MBD2 inhibitor project, biochemical, TR-FRET, human UHRF1, single concentration | E3 ubiquitin-protein ligase UHRF1 (Homo sapiens), Q96T88 | UHRF1 binding to methylated oligo | inhibition, % at 4.4 µM | 370,000 compounds, 0.75% hits | AID 687016, 2013; in the data active = inhibition above about 21%;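 also: UHRF1 SRA domain binding a hemimethylated CpG hairpin DNA probe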
MBD2 inh = inhibitors of MBD2 binding to methylated DNA, primary screen, biochemical, TR-FRET, DNA-binding domain, human | Methyl-CpG-binding domain protein 2 (Homo sapiens), Q9UBB5 | MBD2 binding to methylated oligonucleotide | inhibition, % at 4.4 µM | 370,000 compounds, 0.31% hits | AID 686964, 2013; in the data active = inhibition above about 13%
HCV core dimer = inhibitors of HCV core protein dimerization, primary screen, biochemical, TR-FRET, high-throughput; TR-FRET GST/Flag-core106 dimerization, 1536-well; inhibition, % at 5 µM; 300,000 compounds, 0.33% hits; AID 1899, 2009;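 active = inhibition above the mean of all tested compounds plus 3 SD, set per screening campaign, cut at about 45% in these data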
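Test system: GST/Flag-tagged HCV core106 proteins; Medium: KF-containing HEPES buffer, pH 7.45, DTT, CHAPS, BSA; Times: compound-protein-antibody incubation 4 h at 22.5 °C; Detection: TR-FRET 671 and 617 nm emission; Benchmarks: wells lacking GST-core106 and wells with excess unlabelled core106.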
IN multimer up = HIV-1 IN multimer formation enhancers, counter-screen for LEDGF/p75 integration inhibitor project, biochemical, TR-FRET; shares compounds with LEDGF integ inh; TR-FRET HIV-1 integrase multimerization; activation, % at 7.7 µM; 2,000 compounds, 17% hits; AID 1053131, 2014; in the data active = activation above about 8.9%
TR-FRET interf = TR-FRET optical interference artefacts, confirmation, artefact control for LEDGF/p75-dependent integration inhibitor project, biochemical, HIV-1 IN multimerization. shares compounds with LEDGF integ inh. TR-FRET optical interference counterscreen. inhibition, % at 7.7 µM. 2,000 tested, under 10 active;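 active = inhibition above the mean over all tested compounds plus 3 SD, which no compound reached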
LEDGF integ conf = inhibitors of HIV-1 IN-LEDGF/p75 DNA integration, confirmation, biochemical, TR-FRET. inhibition, % at 3.7 µM. 2,000 compounds, 36% hits. shares compounds with LEDGF integ inh. TR-FRET LEDGF/p75-dependent HIV-1 integration; in the data active = inhibition above about 14%
Each line names hits and unclear results; the compound was inactive in the other large screens (follow-up assays come after a bar, where shown). Sampled rows, rich in hits. Any-hit rate of the full collection: about 1.8%.

O=C(Nc1cccc(Br)c1)c1ccc(CSc2ccccc2)cc1	none
COc1ccc(OCCSc2nc3ccccc3n2CCC(=O)O)cc1	none
Cc1ccc(C)c(OCCn2nnc3ccccc32)c1	none
O=C1c2ccccc2C(=O)c2c(Nc3ccc(CCO)cc3)ccc(O)c21	LEDGF integ inh 15 | IN multimer up 14 | TR-FRET interf inactive | LEDGF integ conf inactive
CC(C)C[C@@H](CN1CCC[C@H]1CN1C(=O)C(=O)NC[C@@H]1Cc1ccc(O)cc1)N1C[C@H](Cc2ccc(O)cc2)N(CCc2ccccc2)C(=O)C1=O	LEDGF integ inh 73.5 (no result: HCV core dimer) | IN multimer up inactive | TR-FRET interf inactive | LEDGF integ conf inactive
CCOC(=O)NC1(NC2CCCCC2)Oc2ccccc2O1	LEDGF integ inh 22 | IN multimer up inactive | TR-FRET interf inactive | LEDGF integ conf inactive
COc1c(-c2ccc(O)c(O)c2)oc2cc(O)cc(O)c2c1=O	LEDGF integ inh 15.9 | IN multimer up 9.3 | TR-FRET interf inactive | LEDGF integ conf 72.4
Cc1ccc(OCC(=O)N(Cc2ccccc2)c2ccccn2)cc1	LEDGF integ inh 52 | IN multimer up inactive | TR-FRET interf inactive | LEDGF integ conf inactive
CCc1cc(SC#N)cc(C)c1NC(=O)CCl	none
S=C(Nc1cccc(Cl)c1)OCCN1CCCC12CCC(c1ccccc1)CC2 (configuration not stated)	none (no result: HCV core dimer)
C=CCN1C(=O)[C@H](CC(=O)NCC2CCCCC2)[C@@]2(C(=O)OCC)CCCC=C12	none (no result: HCV core dimer)
O=S1(=O)c2ccc(Br)cc2OC[C@@H](Cc2ccccc2)N1Cc1cn(CCC2OCCO2)nn1	none (no result: HCV core dimer)
Cc1cc(OCC(C)CN2CCC(C(O)(c3ccccc3)c3ccccc3)CC2)ccc1Br (configuration not stated)	none (no result: HCV core dimer)
C=CCN1[C@H](Cc2ccccc2)COc2cc(N3CCSCC3)ccc2S1(=O)=O	none (no result: HCV core dimer)
Cc1cc2c(c(=O)n1Cc1ccccn1)C(C(C)C)C(C#N)=C(N)O2 (configuration not stated)	LEDGF integ inh 17 | IN multimer up inactive | TR-FRET interf inactive | LEDGF integ conf inactive
CC(=O)C1=C(O)C(=O)N(c2ccc(C(=O)O)cc2)C1c1ccccc1 (configuration not stated)	none
Cc1ccccc1C(=O)N[C@@H](CC(C)C)C(=O)N1CCC[C@H]1C(=O)NCc1ccccc1	none (no result: HCV core dimer)
C=CCN(CC#CC1=CCCCC1)Cc1ccccc1	none (no result: HCV core dimer)
CC[C@@]1(O)C(=O)OCc2c1cc1n(c2=O)Cc2cc3c(N)cccc3nc2-1	LEDGF integ inh 23 | IN multimer up 14 | TR-FRET interf inactive | LEDGF integ conf inactive
Cc1cccc(CNc2ncnc3ccc(-c4ccc5c(c4)OCO5)cc23)c1	LEDGF integ inh 15 (no result: HCV core dimer) | IN multimer up inactive | TR-FRET interf inactive | LEDGF integ conf inactive
Cc1ccc(-c2nc3c(c(=O)[nH]c(=O)n3Cc3ccccc3)n2Cc2ccccc2)o1	none (no result: HCV core dimer)
CC(/C=N/n1c(-c2ccncc2)n[nH]c1=S)=C\c1ccco1	LEDGF integ inh 15.6 | IN multimer up inactive | TR-FRET interf inactive | LEDGF integ conf inactive
COc1ccc(-c2nn3c(-c4n[nH]c5c4CCC5)nnc3s2)cc1	none (no result: HCV core dimer)
COc1ccc(-c2csc(NC(=O)c3cccs3)c2C(=O)O)cc1OC	LEDGF integ inh 18 | IN multimer up inactive | TR-FRET interf inactive | LEDGF integ conf inactive
Cc1ccc(C(=O)O)cc1N1C(=O)c2cccc3c([N+](=O)[O-])ccc(c23)C1=O	LEDGF integ inh 14 | IN multimer up inactive | TR-FRET interf inactive | LEDGF integ conf 27
COc1ccccc1NS(=O)(=O)c1ccc(Cl)c(NC(=O)c2sc3cc(Cl)ccc3c2Cl)c1	none
CCc1nc(SCC(=O)N2CCc3ccccc32)c2oc3ccccc3c2n1	LEDGF integ inh 14.2 (no result: HCV core dimer) | IN multimer up inactive | TR-FRET interf inactive | LEDGF integ conf inactive
Cc1cc(C)cc(CC(=O)N2CCC2(C)C(=O)NS(=O)(=O)c2cccc(OC(F)F)c2)c1 (configuration not stated)	LEDGF integ inh 17.2 (no result: HCV core dimer) | IN multimer up inactive | TR-FRET interf inactive | LEDGF integ conf inactive
CCOC(=O)c1cnc2ccc(C)cc2c1NCCN1CCOCC1	LEDGF integ inh 43.7 | IN multimer up inactive | TR-FRET interf inactive | LEDGF integ conf inactive
O=C(O)CCCC[C@@H]1SC[C@@H]2NC(=O)N[C@@H]21	LEDGF integ inh 93 | IN multimer up inactive | TR-FRET interf inactive | LEDGF integ conf 96
O=C(NCCc1ccccc1)OCc1cn(Cc2ccccc2Cl)nn1	none (no result: HCV core dimer)
C[C@@H]1CCN(C2CC2)S(=O)(=O)c2ccc(N3CCC[C@H]3C)cc2O1	none (no result: HCV core dimer)
Cc1ccc2[nH]c(O)c(N=NC(=O)c3ccc(NS(=O)(=O)c4cccs4)cc3)c2c1	none
C[C@@]12CCC=C[C@H]1[C@H](c1ccc3ccccc3c1Br)N(Cc1ccccc1)C2=O	none (no result: HCV core dimer)
COc1ccccc1CCNC(=O)CSc1nc2c([nH]1)c(=O)n(C)c(=O)n2C	none (no result: HCV core dimer)
Oc1cccc(/C=N/N=C/c2cccc(O)c2O)c1O	LEDGF integ inh 27 | IN multimer up inactive | TR-FRET interf inactive | LEDGF integ conf 73
CCC(=O)Nc1nnc(S(=O)(=O)N2CCCC2)s1	LEDGF integ inh 14 | IN multimer up inactive | TR-FRET interf inactive | LEDGF integ conf inactive
CCCn1c(NC(=O)c2ccccc2)nc(Cc2ccccc2)c1Cc1ccccc1	LEDGF integ inh 15 (no result: HCV core dimer) | IN multimer up inactive | TR-FRET interf inactive | LEDGF integ conf 25
NCCC(=O)Nc1ccc(Cl)cc1C(=O)c1ccc[nH]1	none (no result: HCV core dimer)
O=C(COC(=O)c1n[nH]c(=O)c2ccccc12)Nc1ccccc1F	LEDGF integ inh 14.3 (no result: HCV core dimer) | IN multimer up inactive | TR-FRET interf inactive | LEDGF integ conf inactive
Clc1ccccc1OCCn1nnc2ccccc21	LEDGF integ inh 29 | IN multimer up inactive | TR-FRET interf inactive | LEDGF integ conf inactive
COc1ccc(Nc2cccccc2=O)cc1	none

Compound activity from PubChem BioAssay.
